Data as given in paper PMC5338039 (Biochemistry, 2017).
“Also recorded” adds a separate entry of the source.

What was measured:
WT GPR55 [1] = target: T1, WT GPR55 (Homo sapiens, UniProt Q9Y2T6); experiment: SRE luciferase assay, WT GPR55; format: cell-based
GPR55 Y3.32F [2] = target: T2, GPR55 Y3.32F (Homo sapiens, UniProt Q9Y2T6, Y101F); experiment: SRE luciferase assay, Y3.32F mutant; format: cell-based
Procedure, shortened: (§1)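 HA-tagged human GPR55 (WT or sequence-confirmed site-directed mutant, pcDNA3) co-transfected by lipofection with pGL4.33 luc2P/SRE reporter into HEK293 cells; 60,000 cells/well, switched to 1% FBS/DMEM after 5 h, overnight. Agonist test compounds (10 mM DMSO stocks) added for 5 h in serum-free DMEM, 37°C. Cells lysed 10 min at room temperature, luciferin injected, luminescence read immediately (RLU). EC50 from sigmoidal nonlinear regression.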

GPR55 Y3.32L [3] = target: T3, GPR55 Y3.32L (Homo sapiens, UniProt Q9Y2T6, Y101L); experiment: SRE luciferase assay, Y3.32L mutant; format: cell-based
Procedure, shortened: as §1

GPR55 F6.55A [4] = target: T4, GPR55 F6.55A (Homo sapiens, UniProt Q9Y2T6, F246A); experiment: SRE luciferase assay, F6.55A mutant; format: cell-based
Procedure, shortened: as §1

GPR55 F6.55L [5] = target: T5, GPR55 F6.55L (Homo sapiens, UniProt Q9Y2T6, F246L); experiment: SRE luciferase assay, F6.55L mutant; format: cell-based
Procedure, shortened: as §1

GPR55 Q6.58M = GPR55 Q6.58M (Homo sapiens, UniProt Q9Y2T6, Q249M); experiment: SRE luciferase assay, Q6.58M mutant; format: cell-based
Procedure, shortened: as §1

GPR55 C(10)A [6] = target: T6, GPR55 C(10)A (Homo sapiens, UniProt Q9Y2T6, C10A); experiment: SRE luciferase assay, C; format: cell-based
Procedure, shortened: as §1

GPR55 H(170)F = GPR55 H(170)F (Homo sapiens, UniProt Q9Y2T6, H170F); experiment: SRE luciferase assay, H; format: cell-based
Procedure, shortened: as §1

GPR55 C(260)A [7] = target: T7, GPR55 C(260)A (Homo sapiens, UniProt Q9Y2T6, C260A); experiment: SRE luciferase assay, C; format: cell-based
Procedure, shortened: as §1

GPR55 Q7.36A = GPR55 Q7.36A (Homo sapiens, UniProt Q9Y2T6, Q271A); experiment: SRE luciferase assay, Q7.36A mutant; format: cell-based
Procedure, shortened: as §1

GPR55 Q7.36N = GPR55 Q7.36N (Homo sapiens, UniProt Q9Y2T6, Q271N); experiment: SRE luciferase assay, Q7.36N mutant; format: cell-based
Procedure, shortened: as §1

GPR55 M3.36A [8] = target: T8, GPR55 M3.36A (Homo sapiens, UniProt Q9Y2T6, M105A); experiment: SRE luciferase assay, M3.36A mutant; format: cell-based
Procedure, shortened: as §1

GPR55 F6.48A [9] = target: T9, GPR55 F6.48A (Homo sapiens, UniProt Q9Y2T6, F239A); experiment: SRE luciferase assay, F6.48A mutant; format: cell-based
Procedure, shortened: as §1

GPR55 K2.60A [10] = target: T10, GPR55 K2.60A (Homo sapiens, UniProt Q9Y2T6, K80A); experiment: SRE luciferase assay, K2.60A mutant; format: cell-based
Procedure, shortened: as §1

GPR55 E3.29A [11] = target: T11, GPR55 E3.29A (Homo sapiens, UniProt Q9Y2T6, E98A); experiment: SRE luciferase assay, E3.29A mutant; format: cell-based
Procedure, shortened: as §1

GPR55 E3.29L [12] = target: T12, GPR55 E3.29L (Homo sapiens, UniProt Q9Y2T6, E98L); experiment: SRE luciferase assay, E3.29L mutant; format: cell-based
Procedure, shortened: as §1

WT GPR55 [13] = target: T1, WT GPR55; experiment: SRF luciferase assay, WT GPR55; format: cell-based
GPR55 Y3.32F [14] = target: T2, GPR55 Y3.32F; experiment: SRF luciferase assay, Y3.32F mutant; format: cell-based
GPR55 Y3.32L [15] = target: T3, GPR55 Y3.32L; experiment: SRF luciferase assay, Y3.32L mutant; format: cell-based
GPR55 F6.55A [16] = target: T4, GPR55 F6.55A; experiment: SRF luciferase assay, F6.55A mutant; format: cell-based
GPR55 F6.55L [17] = target: T5, GPR55 F6.55L; experiment: SRF luciferase assay, F6.55L mutant; format: cell-based
GPR55 C(10)A [18] = target: T6, GPR55 C(10)A; experiment: SRF luciferase assay, C; format: cell-based
GPR55 C(260)A [19] = target: T7, GPR55 C(260)A; experiment: SRF luciferase assay, C; format: cell-based
GPR55 M3.36A [20] = target: T8, GPR55 M3.36A; experiment: SRF luciferase assay, M3.36A mutant; format: cell-based
GPR55 F6.48A [21] = target: T9, GPR55 F6.48A; experiment: SRF luciferase assay, F6.48A mutant; format: cell-based
GPR55 K2.60A [22] = target: T10, GPR55 K2.60A; experiment: SRF luciferase assay, K2.60A mutant; format: cell-based
GPR55 E3.29A [23] = target: T11, GPR55 E3.29A; experiment: SRF luciferase assay, E3.29A mutant; format: cell-based
GPR55 E3.29L [24] = target: T12, GPR55 E3.29L; experiment: SRF luciferase assay, E3.29L mutant; format: cell-based
GPR55 = conditions: agonist screen of the NIH library; cited from earlier work

GPR55 Q6.58M, sequence (Q9Y2T6 whole entry Q249M): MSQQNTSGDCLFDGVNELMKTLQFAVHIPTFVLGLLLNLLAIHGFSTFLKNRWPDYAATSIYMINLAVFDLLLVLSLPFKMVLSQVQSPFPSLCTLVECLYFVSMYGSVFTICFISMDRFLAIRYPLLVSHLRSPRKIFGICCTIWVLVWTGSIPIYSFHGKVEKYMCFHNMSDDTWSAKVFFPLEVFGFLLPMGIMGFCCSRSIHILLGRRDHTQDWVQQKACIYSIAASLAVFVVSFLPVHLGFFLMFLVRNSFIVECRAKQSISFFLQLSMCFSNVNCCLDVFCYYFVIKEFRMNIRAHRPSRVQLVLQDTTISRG
T9 sequence (Q9Y2T6 whole entry F239A): as the sequence (Q9Y2T6 whole entry Q249M) above, with F239A, M249Q counted along it
T7 sequence (Q9Y2T6 whole entry C260A): as the sequence (Q9Y2T6 whole entry Q249M) above, with M249Q, C260A counted along it
T6 sequence (Q9Y2T6 whole entry C10A): as the sequence (Q9Y2T6 whole entry Q249M) above, with C10A, M249Q counted along it
T3 sequence (Q9Y2T6 whole entry Y101L): as the sequence (Q9Y2T6 whole entry Q249M) above, with Y101L, M249Q counted along it
T10 sequence (Q9Y2T6 whole entry K80A): as the sequence (Q9Y2T6 whole entry Q249M) above, with K80A, M249Q counted along it
T12 sequence (Q9Y2T6 whole entry E98L): as the sequence (Q9Y2T6 whole entry Q249M) above, with E98L, M249Q counted along it
T2 sequence (Q9Y2T6 whole entry Y101F): as the sequence (Q9Y2T6 whole entry Q249M) above, with Y101F, M249Q counted along it
GPR55 Q7.36N, sequence (Q9Y2T6 whole entry Q271N): as the sequence (Q9Y2T6 whole entry Q249M) above, with M249Q, Q271N counted along it
T11 sequence (Q9Y2T6 whole entry E98A): as the sequence (Q9Y2T6 whole entry Q249M) above, with E98A, M249Q counted along it
T8 sequence (Q9Y2T6 whole entry M105A): as the sequence (Q9Y2T6 whole entry Q249M) above, with M105A, M249Q counted along it
T4 sequence (Q9Y2T6 whole entry F246A): as the sequence (Q9Y2T6 whole entry Q249M) above, with F246A, M249Q counted along it
GPR55 Q7.36A, sequence (Q9Y2T6 whole entry Q271A): as the sequence (Q9Y2T6 whole entry Q249M) above, with M249Q, Q271A counted along it
T5 sequence (Q9Y2T6 whole entry F246L): as the sequence (Q9Y2T6 whole entry Q249M) above, with F246L, M249Q counted along it
GPR55 H(170)F, sequence (Q9Y2T6 whole entry H170F): as the sequence (Q9Y2T6 whole entry Q249M) above, with H170F, M249Q counted along it
T1 sequence (Q9Y2T6 whole entry): as the sequence (Q9Y2T6 whole entry Q249M) above, with M249Q counted along it

Cc1cccc(N2CCN(C(=O)c3cc(S(=O)(=O)N(C)C)ccc3N3CCCC3)CC2)c1C [ML184, 3-[4-(2,3-dimethylphenyl)piperazine-1-carbonyl]-N,N-dimethyl-4-pyrrolidin-1-ylbenzenesulfonamide]
EC50 (WT GPR55 [1]): 56 nM
EC50 (GPR55 Y3.32F [2]): 1660 nM
SRE response compared with WT (in words) (GPR55 Y3.32F [2]; Y3.32F): right shifted SRE response curves
Fold/WT, SRE EC50 (GPR55 Y3.32F [2]; Y3.32F vs WT): 30 fold
EC50 (GPR55 Y3.32L [3]): 9510 nM
SRE response compared with WT (in words) (GPR55 Y3.32L [3]; Y3.32L): right shifted SRE response curves
Fold/WT, SRE EC50 (GPR55 Y3.32L [3]; Y3.32L vs WT): 170 fold
EC50 (GPR55 F6.55A [4]): 840 nM
SRE response compared with WT (in words) (GPR55 F6.55A [4]; F6.55A): right shifted curves
Fold/WT, SRE EC50 (GPR55 F6.55A [4]; F6.55A vs WT): 15 fold
EC50 (GPR55 F6.55L [5]): 5130 nM
SRE response compared with WT (in words) (GPR55 F6.55L [5]; F6.55L): right shifted curves
Fold/WT, SRE EC50 (GPR55 F6.55L [5]; F6.55L vs WT): 92 fold
EC50 (GPR55 Q6.58M): 72 nM
SRE response compared with WT (in words) (GPR55 Q6.58M; Q6.58M): retained WT signalling; also recorded: almost identical to that of WT
Fold/WT, SRE EC50 (GPR55 Q6.58M; Q6.58M vs WT): 1 fold
EC50 (GPR55 C(10)A [6]): 635 nM
Fold/WT, SRE EC50 (GPR55 C(10)A [6]; C(10)A vs WT): 11 fold
EC50 (GPR55 H(170)F): 341 nM
SRE response compared with WT (in words) (GPR55 H(170)F; H(170)F): slight difference from that of WT
Fold/WT, SRE EC50 (GPR55 H(170)F; H(170)F vs WT): 6 fold
EC50 (GPR55 C(260)A [7]): 657 nM
Fold/WT, SRE EC50 (GPR55 C(260)A [7]; C(260)A vs WT): 12 fold
EC50 (GPR55 Q7.36A): 230 nM
SRE response compared with WT (in words) (GPR55 Q7.36A; Q7.36A): retains WT signalling
Fold/WT, SRE EC50 (GPR55 Q7.36A; Q7.36A vs WT): 4 fold
EC50 (GPR55 Q7.36N): 154 nM
SRE response compared with WT (in words) (GPR55 Q7.36N; Q7.36N): retains WT signalling
Fold/WT, SRE EC50 (GPR55 Q7.36N; Q7.36N vs WT): 3 fold
EC50 (GPR55 M3.36A [8]): 900 nM
SRE response compared with WT (in words) (GPR55 M3.36A [8]; M3.36A): SRE induction comparable to wild-type; also recorded: increased EC50 values
Fold/WT, SRE EC50 (GPR55 M3.36A [8]; M3.36A vs WT): 16 fold
EC50 (GPR55 F6.48A [9]): 514 nM
SRE response compared with WT (in words) (GPR55 F6.48A [9]; F6.48A): SRE induction comparable to wild-type; also recorded: increased EC50 values
Fold/WT, SRE EC50 (GPR55 F6.48A [9]; F6.48A vs WT): 9 fold
SRE response compared with WT (in words) (GPR55 K2.60A [10]): complete loss of signalling; also recorded: did not show any response
EC50, SRE response (GPR55 K2.60A [10]; transfected HEK293, n ≥ 3): NO response
EC50 (GPR55 E3.29A [11]): > 30000 nM
SRE response compared with WT (in words) (GPR55 E3.29A [11]; E3.29A): profound reduction of receptor signalling; also recorded: very little responses
EC50 (GPR55 E3.29L [12]): > 30000 nM
SRE response compared with WT (in words) (GPR55 E3.29L [12]; E3.29L): profound reduction of receptor signalling; also recorded: very little responses
EC50 (WT GPR55 [13]): 33 nM
EC50 (GPR55 Y3.32F [14]): 851 nM
SRF response compared with WT (in words) (GPR55 Y3.32F [14]; Y3.32F): right shifted curves
Fold/WT, SRF EC50 (GPR55 Y3.32F [14]; Y3.32F vs WT): 26 fold
EC50 (GPR55 Y3.32L [15]): 864000 nM
SRF response compared with WT (in words) (GPR55 Y3.32L [15]; Y3.32L): right shifted curves
Fold/WT, SRF EC50 (GPR55 Y3.32L [15]; Y3.32L vs WT): 26182 fold
EC50 (GPR55 F6.55A [16]): 550 nM
SRF response compared with WT (in words) (GPR55 F6.55A [16]; F6.55A): higher EC50 values than WT
Fold/WT, SRF EC50 (GPR55 F6.55A [16]; F6.55A vs WT): 17 fold
EC50 (GPR55 F6.55L [17]): 10500 nM
SRF response compared with WT (in words) (GPR55 F6.55L [17]; F6.55L): higher EC50 values than WT
Fold/WT, SRF EC50 (GPR55 F6.55L [17]; F6.55L vs WT): 318 fold
EC50 (GPR55 C(10)A [18]): 554 nM
SRF response compared with WT (in words) (GPR55 C(10)A [18]; C(10)A): less response than WT
Fold/WT, SRF EC50 (GPR55 C(10)A [18]; C(10)A vs WT): 17 fold
EC50 (GPR55 C(260)A [19]): 363 nM
SRF response compared with WT (in words) (GPR55 C(260)A [19]; C(260)A): less response than WT
Fold/WT, SRF EC50 (GPR55 C(260)A [19]; C(260)A vs WT): 11 fold
EC50 (GPR55 M3.36A [20]): 2040 nM
SRF response compared with WT (in words) (GPR55 M3.36A [20]; M3.36A): reduced responses
Fold/WT, SRF EC50 (GPR55 M3.36A [20]; M3.36A vs WT): 62 fold
EC50 (GPR55 F6.48A [21]): 335 nM
SRF response compared with WT (in words) (GPR55 F6.48A [21]; F6.48A): reduced responses
Fold/WT, SRF EC50 (GPR55 F6.48A [21]; F6.48A vs WT): 10 fold
SRF response compared with WT (in words) (GPR55 K2.60A [22]): not able to induce any response; also recorded: complete loss of signalling
EC50, SRF response (GPR55 K2.60A [22]; transfected HEK293, n ≥ 3): NO response
EC50 (GPR55 E3.29A [23]): > 30000 nM
SRF response compared with WT (in words) (GPR55 E3.29A [23]; E3.29A): reduced responses
EC50 (GPR55 E3.29L [24]): > 30000 nM
SRF response compared with WT (in words) (GPR55 E3.29L [24]; E3.29L): reduced responses
EC50 (GPR55): 263 nM
